The values that follow come from ChEMBL document CHEMBL1132105, “Substituted analogues of GV150526 as potent glycine binding site antagonists in animal models of cerebral ischemia” (J Med Chem, 1999).

One data set concerns the target Glutamate NMDA receptor. Put plainly: Inhibition of [3H]glycine binding to N-methyl-D-aspartate glutamate receptor in synaptic membranes of rat cerebral cortex. It is filed as cell membranes. The essentials:
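Crude synaptic membranes from adult rat cerebral cortex; 20 nM [3H]glycine, 50 mM Tris/citrate pH 7.10, 20 min at 4 °C. Seven concentrations in duplicate; stock 5 mM in DMSO. Ki from at least six-point inhibition curves by nonlinear fitting; geometric mean of at least three experiments.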

In the next data set the target is Albumin (Rattus norvegicus, UniProt P02770). Description: Binding to rat serum albumin.
Sequence of Albumin (P02770 whole entry): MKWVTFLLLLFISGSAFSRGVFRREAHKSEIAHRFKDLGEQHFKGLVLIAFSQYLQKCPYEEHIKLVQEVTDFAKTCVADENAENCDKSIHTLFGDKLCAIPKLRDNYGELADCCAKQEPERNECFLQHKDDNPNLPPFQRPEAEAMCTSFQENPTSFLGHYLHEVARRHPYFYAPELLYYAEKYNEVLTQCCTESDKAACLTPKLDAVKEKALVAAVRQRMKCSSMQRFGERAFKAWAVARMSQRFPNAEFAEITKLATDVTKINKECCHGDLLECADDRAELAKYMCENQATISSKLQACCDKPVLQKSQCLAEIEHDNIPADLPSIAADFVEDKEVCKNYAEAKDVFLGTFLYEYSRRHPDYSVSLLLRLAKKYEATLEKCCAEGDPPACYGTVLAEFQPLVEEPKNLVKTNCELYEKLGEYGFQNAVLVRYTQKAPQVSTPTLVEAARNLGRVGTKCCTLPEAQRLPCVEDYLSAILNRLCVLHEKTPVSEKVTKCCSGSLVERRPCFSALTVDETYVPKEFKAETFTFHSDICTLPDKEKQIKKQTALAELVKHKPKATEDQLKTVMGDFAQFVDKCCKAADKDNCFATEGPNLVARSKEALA
In data set [1] the test system is Mus musculus. Put plainly: Inhibition of NMDA-induced convulsions in mice by the compound when administered by intravenous route. It is filed as functional. In short, it runs like this: (§1)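 Male CD-1 mice (18-29 g); test compound given iv (1 min) or po (1 h) before icv NMDA (1 nmol/mouse). Animals observed 30 min for generalized seizures and scored protected if none occurred. Percentage protected per group recorded; ED50 estimated with 95% confidence limits.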

For data set [2], the system named is Mus musculus. Put plainly: Inhibition of NMDA-induced convulsions in mice by the compound when administered by peroral route. Conditions: po. It is filed as functional. In short, it runs like this:
as §1

Data set [3] deals with Glutamate receptor ionotropic, AMPA (Rattus norvegicus, UniProt P19490+P19491+P19492+P19493). Description: Inhibition of binding of [3H]AMPA to Ionotropic glutamate receptor AMPA in synaptic membranes of rat cerebral cortex. In kind it is cell membranes. In short, it runs like this:
(§2)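 Rat cortical membrane radioligand binding; compounds from 5 mM DMSO stock tested at five concentrations, 10 nM to 100 µM, with a reference compound as internal control.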

The nature of data set [4]: Inhibition of binding of [3H]CPP in presence of glutamate to glutamate binding site of N-methyl-D-aspartate glutamate receptor in synaptic membranes of rat cerebral cortex. In kind it is cell membranes.
The test system of data set [5] is Rattus norvegicus. Put plainly: Postischemic effect of the compound in the MACo model in rats measured 24 hr after occlusion at an intravenous dose of 1 mg/kg. In kind it is functional. The essentials: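 Male Sprague-Dawley rats (280-350 g), permanent distal MCA electrocoagulation under chloral hydrate; single iv bolus 1 mg/kg given 6 h after occlusion, vehicle 3% DMSO in water. Infarct volume from TTC-stained 0.5 mm coronal slices 24 h after occlusion, trapezoidal rule, n = 8.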

In data set [6] the test system is Rattus norvegicus. Description: Preischemic effect of the compound in the MACo model in rats measured 24 hr after occlusion at an intravenous dose of 0.1 mg/kg. It is filed as functional. The essentials: (§3)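 Permanent distal MCA electrocoagulation in male Sprague-Dawley rats (280-350 g) under chloral hydrate (400 mg/kg ip), normothermic; compound iv 5 min before occlusion, in 3% DMSO in water. At 24 h, 0.5 mm coronal slices stained with 2% TTC (37 °C, 20 min); infarct volume by trapezoidal rule, n = 8; reduction vs vehicle.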

The species entered for data set [7] is Rattus norvegicus. Description: Percent damage reduction. In kind it is functional. Also noted: concentration or dose not given beside the values. In short, it runs like this: as §3
Data set [8] has as its system Rattus norvegicus. Description: Preischemic effect of the compound in the MACo model in rats measured 24 hr after occlusion at an intravenous dose of 0.3 mg/kg. In kind it is functional. In short, it runs like this: as §3
In data set [9] the test system is Rattus norvegicus. Put plainly: Preischemic effect of the compound in the MACo model in rats measured 24 h after occlusion at an intravenous dose of 1 mg/kg. It is filed as functional. The essentials:
as §3

Data set [10] relates to Rattus norvegicus. Description: Preischemic effect of the compound in the MACo model in rats measured 24 hr after occlusion at an intravenous dose of 3 mg/kg. It is filed as functional. The essentials:
as §3

Data set [11] in a line: Effective dose was evaluated. It is filed as functional.
Data set [12] addresses Glutamate receptor ionotropic, kainate. Description: Inhibition of binding of [3H]kainate to Ionotropic glutamate receptor kainate in synaptic membranes of rat cerebral cortex. It is filed as cell membranes. In short, it runs like this:
as §2

A word on the ED50: it is the dose at which the effect has come halfway, by size or by number of responders. In general, Ki refers to a measure of affinity in units of concentration, obtained from inhibition or displacement.

`COc1ccc(NC(=O)NCc2ccc(NC(=O)/C=C/c3c(C(=O)[O-])[nH]c4cc(Cl)cc(Cl)c34)cc2)cc1.[Na+]`: at Glutamate NMDA receptor, the “Log Ki” value is on record as -7.69.
In the case of `O=C(/C=C/c1c(C(=O)[O-])[nH]c2cc(Cl)cc(Cl)c12)NC12CC3CC(CC(C3)C1)C2.[Na+]`, on Albumin, the “RSA tR” value is 141.2 min.
In the case of `C[C@@H](NC(N)=O)c1ccc(NC(=O)/C=C/c2c(C(=O)[O-])[nH]c3cc(Cl)cc(Cl)c23)cc1.[Na+]`, the “Log Ki” value at Glutamate NMDA receptor is recorded as -7.93.
For `Nc1ccc(NC(=O)/C=C/c2c(C(=O)[O-])[nH]c3cc(Cl)cc(Cl)c23)cc1.[Na+]`, the “RSA tR” value on Albumin amounted to 23.2 min.
As to `NC(=O)Nc1ccc(NC(=O)/C=C/c2c(C(=O)[O-])[nH]c3cc(Cl)cc(Cl)c23)cc1.[Na+]`, the “RSA tR” value on Albumin came out at 28.3 min. Also, the ED50 is 0.55 mg/kg with Mus musculus [1] and 9.6 mg/kg with Mus musculus [2]. The “Log Ki” value on Glutamate NMDA receptor is reported as -8.8.
As to `CC/N=C(\S)NCc1ccc(NC(=O)/C=C/c2c(C(=O)[O-])[nH]c3cc(Cl)cc(Cl)c23)cc1.[Na+]`, the “RSA tR” value on Albumin came out at 34.1 min. Further, on Glutamate NMDA receptor, the “Log Ki” value was -7.91.
In the case of `O=C(/C=C/c1c(C(=O)[O-])[nH]c2cc(Cl)cc(Cl)c12)NC1CCCCC1.[Na+]`, on Albumin, the “RSA tR” value is reported as 25.7 min.
Consider `CC(=O)Nc1ccc(NC(=O)/C=C/c2c(C(=O)[O-])[nH]c3cc(Cl)cc(Cl)c23)cc1.[Na+]`, for which the “RSA tR” value on Albumin is 31.6 min.
With `O=C(/C=C/c1c(C(=O)[O-])[nH]c2cc(Cl)cc(Cl)c12)Nc1ccc(CNC(=O)Nc2cccnc2)cc1.[Na+]`, the “Log Ki” value on Glutamate NMDA receptor was -7.83.
As to `C[C@H](NC(N)=O)c1ccc(NC(=O)/C=C/c2c(C(=O)[O-])[nH]c3cc(Cl)cc(Cl)c23)cc1.[Na+]`, the “Log Ki” value on Glutamate NMDA receptor is listed as -8.2.
With `O=C(/C=C/c1c(C(=O)[O-])[nH]c2cc(Cl)cc(Cl)c12)NCc1ccccc1.[Na+]`, at Albumin, the “RSA tR” value is 66.9 min.
`O=C(/C=C/c1c(C(=O)[O-])[nH]c2cc(Cl)cc(Cl)c12)Nc1ccc(CNC(=O)NC2CCOCC2)cc1.[Na+]`: at Albumin, the “RSA tR” value was determined as 29.6 min. Moreover, the “Log Ki” value on Glutamate NMDA receptor is reported as -8.15.
Regarding `CCNC(=O)NCc1ccc(NC(=O)/C=C/c2c(C(=O)[O-])[nH]c3cc(Cl)cc(Cl)c23)cc1.[Na+]`, the “Log Ki” value on Glutamate NMDA receptor is reported as -8.62.
On to `NC(=O)NCc1ccc(NC(=O)/C=C/c2c(C(=O)[O-])[nH]c3cc(Cl)cc(Cl)c23)cc1.[Na+]`, for which the “RSA tR” value on Albumin is 40.7 min. This compound also gave a Ki in data set [3] of 105 µM. Besides, the ED50 with Mus musculus [1] was found to be 0.07 mg/kg; in the data set with Mus musculus [2], 2 mg/kg; in data set [11], 0.2 mg/kg. In addition, the “Log Ki” value in data set [4] was -3.48; at Glutamate NMDA receptor, -8.67; in data set [12], -4.68. Also, the Infarct volume in the data set with Rattus norvegicus [5] turned out to be 54.7 mm**3; with Rattus norvegicus [6], 61.9 mm**3; in the data set with Rattus norvegicus [8] it was 36.4 mm**3; in the data set with Rattus norvegicus [9], 38.9 mm**3; in the data set with Rattus norvegicus [10] it was 27.8 mm**3. Besides, the damage reduction in the data set filed under Rattus norvegicus [7] was 41% [middle of 5 runs].
For the compound `O=C(/C=C/c1c(C(=O)[O-])[nH]c2cc(Cl)cc(Cl)c12)Nc1ccc(CNC(=O)Nc2ccccc2)cc1.[Na+]`, the “Log Ki” value on Glutamate NMDA receptor is -7.7.
As to `NC(=O)NCCc1ccc(NC(=O)/C=C/c2c(C(=O)[O-])[nH]c3cc(Cl)cc(Cl)c23)cc1.[Na+]`, the “RSA tR” value on Albumin was 33.9 min. Moreover, the values for the ED50 in the data set on Mus musculus [1] and in the data set on Mus musculus [2] were 0.14 mg/kg and 17.3 mg/kg, respectively. In addition, the “Log Ki” value on Glutamate NMDA receptor is on record as -8.2.
Turning to `O=C(/C=C/c1c(C(=O)[O-])[nH]c2cc(Cl)cc(Cl)c12)Nc1ccc(CNC(=O)NC2CC2)cc1.[Na+]`, on Glutamate NMDA receptor, the “Log Ki” value was -8.25.
With `O=C(O)CNC(=O)NCc1ccc(NC(=O)/C=C/c2c(C(=O)[O-])[nH]c3cc(Cl)cc(Cl)c23)cc1.[Na+]`, the “Log Ki” value on Glutamate NMDA receptor was -8.57.
With `O=C(/C=C/c1c(C(=O)[O-])[nH]c2cc(Cl)cc(Cl)c12)Nc1ccccc1.[Na+]` [GAVESTINEL SODIUM], the “RSA tR” value at Albumin was found to be 60.1 min. Besides, the results for the ED50 with Mus musculus [1] and in the data set on Mus musculus [2] were 0.06 mg/kg and 6 mg/kg, respectively. Moreover, on Glutamate NMDA receptor, the “Log Ki” value is -8.49.
As to `O=c1[nH]c2cc(Cl)c(Cl)c([N+](=O)[O-])c2[nH]c1=O` [LICOSTINEL], the “RSA tR” value at Albumin stood at 12.1 min.
